Source: publication PMC3703919 (Clinical cancer research : an official journal of the …, 2009)

Legend:
[1] = tested on: patients with advanced solid tumors; assay: Phase I dose escalation: toxicity assessment; format: in vivo, human
Procedure, shortened: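 Cohorts of three started at 100 μg/kg s.c. daily ×5 per 21-d cycle, with planned levels of 100–1,000 μg/kg. One DLT expanded a cohort to six. DLT was grade ≥3 toxicity at least possibly treatment-related, and MTD allowed ≤1/6 with DLT. Exam and labs ran weekly in cycle 1, then on day 1 of later cycles, graded by CTCAE v3.0.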

[2] = Pharmacokinetics: plasma Ang-; format: in vivo, human
[3] = 18 patients, 100-700 μg/kg s.c. daily x5 every 21 d, CTCAE v3.0, count

In the case of `CC[C@H](C)[C@H](NC(=O)[C@H](Cc1ccc(O)cc1)NC(=O)[C@@H](NC(=O)[C@H](CCCNC(=N)N)NC(=O)[C@@H](N)CC(=O)O)C(C)C)C(=O)N[C@@H](Cc1c[nH]cn1)C(=O)N1CCC[C@H]1C(=O)O` [Ang-(1-7), Angiotensin-(1-7)], the “SAE possibly related to Ang-(1-7)” value ([1]; 400 μg/kg, one patient with metastatic pancreatic cancer, first cycle) is reported as “grade 3 deep vein thrombosis”, the dose-limiting toxicities encountered ([1]; 700 μg/kg dose) is reported as “stroke (grade 4) and reversible cranial neuropathy (grade 3)” and the “Cerebrovascular ischemia, grade 2, adverse events at least possibly related to treatment” value [1, 3] is reported as 0. For the same molecule, the “Cerebrovascular ischemia, grade 3, adverse events at least possibly related to treatment” value [1, 3] was 0, the “Cerebrovascular ischemia, grade 4, adverse events at least possibly related to treatment” value [1, 3] was 1 and the “Cerebrovascular ischemia, total, adverse events at least possibly related to treatment” value [1, 3] was 1. The “Fatigue, grade 2, adverse events at least possibly related to treatment” value [1, 3] was 2, the “Fatigue, grade 3, adverse events at least possibly related to treatment” value [1, 3] was 0 and the “Fatigue, grade 4, adverse events at least possibly related to treatment” value [1, 3] was 0. The “Fatigue, total, adverse events at least possibly related to treatment” value [1, 3] was 2, the “Gingival regression, grade 2, adverse events at least possibly related to treatment” value [1, 3] was 1 and the “Gingival regression, grade 3, adverse events at least possibly related to treatment” value [1, 3] was 0. The “Gingival regression, grade 4, adverse events at least possibly related to treatment” value [1, 3] was 0, the “Gingival regression, total, adverse events at least possibly related to treatment” value [1, 3] was 1 and the “Hypocalcemia, grade 2, adverse events at least possibly related to treatment” value [1, 3] was 1. The “Hypocalcemia, grade 3, adverse events at least possibly related to treatment” value [1, 3] was 0, the “Hypocalcemia, grade 4, adverse events at least possibly related to treatment” value [1, 3] was 0 and the “Hypocalcemia, total, adverse events at least possibly related to treatment” value [1, 3] was 1. The “Muscle weakness, grade 2, adverse events at least possibly related to treatment” value [1, 3] was 1, the “Muscle weakness, grade 3, adverse events at least possibly related to treatment” value [1, 3] was 0 and the “Muscle weakness, grade 4, adverse events at least possibly related to treatment” value [1, 3] was 0. The “Muscle weakness, total, adverse events at least possibly related to treatment” value [1, 3] was 1, the “Musculoskeletal pain, grade 2, adverse events at least possibly related to treatment” value [1, 3] was 2 and the “Musculoskeletal pain, grade 3, adverse events at least possibly related to treatment” value [1, 3] was 0. The “Musculoskeletal pain, grade 4, adverse events at least possibly related to treatment” value [1, 3] was 0, the “Musculoskeletal pain, total, adverse events at least possibly related to treatment” value [1, 3] was 2 and the “Neuropathy, cranial, grade 2, adverse events at least possibly related to treatment” value [1, 3] was 0. For the same molecule, the “Neuropathy, cranial, grade 3, adverse events at least possibly related to treatment” value [1, 3] was 1, the “Neuropathy, cranial, grade 4, adverse events at least possibly related to treatment” value [1, 3] was 0 and the “Neuropathy, cranial, total, adverse events at least possibly related to treatment” value [1, 3] was 1. The “Orthostasis, grade 2, adverse events at least possibly related to treatment” value [1, 3] was 1, the “Orthostasis, grade 3, adverse events at least possibly related to treatment” value [1, 3] was 0 and the “Orthostasis, grade 4, adverse events at least possibly related to treatment” value [1, 3] was 0. For the same molecule, the “Orthostasis, total, adverse events at least possibly related to treatment” value [1, 3] was 1, the “Thrombosis/thrombus/embolism, grade 2, adverse events at least possibly related to treatment” value [1, 3] was 0 and the “Thrombosis/thrombus/embolism, grade 3, adverse events at least possibly related to treatment” value [1, 3] was 1. For the same molecule, the “Thrombosis/thrombus/embolism, grade 4, adverse events at least possibly related to treatment” value [1, 3] was 0, the “Thrombosis/thrombus/embolism, total, adverse events at least possibly related to treatment” value [1, 3] was 1 and the hematologic toxicity ([1]; all dose levels 100-700 μg/kg, 18 patients) was “No hematologic toxicity was observed”. The “bleeding complications or episodes of hypertension” value ([1]; all dose levels, 18 patients) was “No bleeding complications or episodes of hypertension were observed”, the “patients with mild muscle cramps” value ([1]; all dose levels, 18 patients) was “three” and the treatment-related deaths ([1]; all dose levels, 18 patients) was “no treatment-related deaths”. For the same molecule, the “recommended phase II dose” value ([1]; s.c. once daily for 5 consecutive days on a 3-week cycle) was 0.4 mg/kg, the Tmax ([2]; human, sc) was 1 h and the “dose-dependent increases in drug exposure” value ([2]; s.c. 100-700 μg/kg, RIA) was “observed only at the highest dose level”.
